This note sets out measurements from ChEMBL document CHEMBL1144135, “Synthesis of 11,12-epoxydrim-8,12-en-11-ol, 11,12-diacetoxydrimane, and warburganal from (-)-sclareol” (J Nat Prod, 1999).

Type in all cases: functional, cell-based
Test [1] concerns HT-29. Put plainly: Antitumor activity against human HT-29 cells. The method in brief: (§1)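 Cells from four lines (P-388, A-549, HT-29, MEL-28) were tested in parallel with reference standards. Activity was read out as IC50 in […], using a previously published antitumor assay protocol.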
In test [2] the test system is P388. Put plainly: Antitumor activity against mouse P388 cells. The method in brief:
as §1

Test [3] relates to A549. The experiment in a line: Antitumor activity against human A549 cells. A digest of the protocol: as §1
A short description of test [4]: Antitumor activity against human SK MEL28 cells. To be noted: SK-MEL-28. The method in brief:
as §1

In brackets after ≈: the same amount, converted by molar mass.

As usually defined, the IC50 is the point on the concentration scale where inhibition reaches its midpoint. In the case of `CC1(C)CCC[C@]2(C)[C@@H]3C(=CO[C@@H]3O)CC[C@@H]12`, the IC50 in test [1] came out at 1 µg/mL (≈ 4.23 µM); in test [2], 0.5 µg/mL (≈ 2.12 µM); in test [3] it was 0.5 µg/mL (≈ 2.12 µM); in test [4], 1 µg/mL (≈ 4.23 µM).

Regarding `COc1cccc2c1C(=O)c1c(O)c3c(c(O)c1C2=O)C[C@@](O)(C(=O)CO)C[C@@H]3O[C@H]1C[C@H](N)[C@H](O)[C@H](C)O1.Cl` [DOXORUBICIN HYDROCHLORIDE], the IC50 in test [1] turned out to be 0.5 µg/mL; in test [2], 0.1 µg/mL; in test [3] it was 0.025 µg/mL; in test [4], 0.5 µg/mL.

Turning to `O=c1[nH]cc(F)c(=O)[nH]1` [FLUOROURACIL], the IC50 in test [1] is 0.1 µg/mL (≈ 0.769 µM); in test [2] it was 0.02 µg/mL (≈ 0.154 µM); in test [3], 0.1 µg/mL (≈ 0.769 µM); in test [4], 0.1 µg/mL (≈ 0.769 µM).

For `CN(Cc1cnc2nc(N)nc(N)c2n1)c1ccc(C(=O)N[C@@H](CCC(=O)O)C(=O)O)cc1` [METHOTREXATE], the IC50 in test [1] is 0.01 µg/mL (≈ 0.022 µM); in test [2] it was 0.002 µg/mL (≈ 0.0044 µM); in test [3], 0.005 µg/mL (≈ 0.011 µM); in test [4], 0.01 µg/mL (≈ 0.022 µM).

On to `CC1(C)CCC[C@]2(C)[C@@H](C=O)C(C=O)=CC[C@@H]12` [POLYGODIAL], for which the IC50 in test [1] was found to be 2.5 µg/mL (≈ 10.7 µM); in test [2], 1.2 µg/mL (≈ 5.12 µM); in test [3] it was 2.5 µg/mL (≈ 10.7 µM); in test [4], 2.5 µg/mL (≈ 10.7 µM).
